Measurements as given in ChEMBL document CHEMBL4251593, “Nontoxic combretafuranone analogues with high in vitro antibacterial activity” (Eur J Med Chem, 2018).
Values after ≈ are worked out from the molar mass of the structure shown. Active and inactive are the calls of the source. The calls are words filed in the database; no cut-off is given here.

Assays:
Klebsiella pneumoniae [1] = test: Antibacterial activity against Klebsiella pneumoniae HK11750/08 clinical isolate after 48 hrs by microdilution assay; type: functional; conditions: HK11750/08, 48 h
Staphylococcus aureus [2] = test: Antibacterial activity against methicillin-resistant Staphylococcus aureus HK5996/08 clinical isolate after 48 hrs by microdilution assay; type: functional; conditions: HK5996/08, 48 h
Escherichia coli [3] = test: Antibacterial activity against Escherichia coli ATCC 8739 after 48 hrs by microdilution assay; type: functional; conditions: ATCC 8739, 48 h
In short: (§1)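 Broth microdilution in Mueller-Hinton medium buffered to pH 7.4 (±0.2), with DMSO as diluent at no more than 2% final. Compounds were tested as 2-fold serial dilutions from 2000 to 0.488 µmol/l. The inoculum was 0.5 McFarland (1.5×10^8 cfu/ml). Plates were held at 37 °C and read visually at 24 and 48 h. MIC was taken as 95% growth inhibition versus control, determined twice in duplicate.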

Klebsiella pneumoniae [4] = test: Antibacterial activity against Klebsiella pneumoniae HK14368/08 clinical isolate after 24 hrs by microdilution assay; type: functional; conditions: HK14368/08, 24 h
[5] = test system: Staphylococcus epidermidis; test: Antibacterial activity against Staphylococcus epidermidis HK6966/08 clinical isolate after 24 hrs by microdilution assay; type: functional; conditions: HK6966/08, 24 h
Candida tropicalis = test: Antifungal activity against Candida tropicalis 156 clinical isolate up to 1 mM after 24 to 48 hrs by microdilution assay; type: functional, organism-based
In short: (§2)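 Fungal microdilution following modified CLSI M27-A3/M38-A2, in RPMI 1640 with L-glutamine and 0.165 M MOPS at pH 7.0, with DMSO no more than 2% final. Compounds were 2-fold serially diluted from 2000 to 0.488 µmol/l. The inoculum was 5×10^3 cfu/ml. Incubation was at 35 °C, read visually at 24/48 h (T. mentagrophytes at 72/120 h). MIC was IC80 for yeasts and IC50 for filamentous fungi, determined twice in duplicate.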

Lichtheimia corymbifera = test: Antifungal activity against Absidia corymbifera 272 up to 1 mM after 24 to 48 hrs by microdilution assay; type: functional, organism-based; in short: as §2
Klebsiella pneumoniae [6] = test: Antibacterial activity against Klebsiella pneumoniae HK11750/08 clinical isolate after 24 hrs by microdilution assay; type: functional; conditions: HK11750/08, 24 h
Clavispora lusitaniae = test: Antifungal activity against Candida lusitaniae 2446/I clinical isolate up to 1 mM after 24 to 48 hrs by microdilution assay; type: functional, organism-based; in short: as §2
Klebsiella pneumoniae [7] = test: Antibacterial activity against Klebsiella pneumoniae HK14368/08 clinical isolate after 48 hrs by microdilution assay; type: functional; conditions: HK14368/08, 48 h
Staphylococcus aureus [8] = test: Antibacterial activity against Staphylococcus aureus ATCC 6538 after 24 hrs by microdilution assay; type: functional; conditions: ATCC 6538, 24 h
Staphylococcus aureus [9] = test: Antibacterial activity against Staphylococcus aureus ATCC 6538 after 48 hrs by microdilution assay; type: functional; conditions: ATCC 6538, 48 h
Staphylococcus aureus [10] = test: Antibacterial activity against methicillin-resistant Staphylococcus aureus HK5996/08 clinical isolate after 24 hrs by microdilution assay; type: functional; conditions: HK5996/08, 24 h
HL-60 [11] = test: Induction of apoptosis in human HL60 cells assessed as caspase 3/7 activity after 24 hrs by caspase-glo luminescent assay; type: cell-based; conditions: HL-60, 24 h
In short: (§3)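 Cells were seeded at 500 per well in their growth media and exposed to 12 concentrations from 40 µM to 1 nM, delivered from DMSO, in triplicate. After 24 h, caspase-3/7 activity was read by Caspase-Glo luminescence. Data were normalized and ED50 was fitted by variable-slope nonlinear regression.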

Enterococcus sp. [12] = test: Antibacterial activity against Enterococcus sp. HK14365/08 clinical isolate after 24 hrs by microdilution assay; type: functional; conditions: HK14365/08, 24 h
PC-3 [13] = test: Cytotoxicity against human PC3 cells assessed as reduction in cell viability after 48 hrs by ATPlite-based luminescent assay; conditions: PC-3, 48 h
In short: (§4)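 Cells were grown […] with 10% FBS, glutamax, NEAA and pen/strep at 37 °C, 5% CO2. Media were DMEM for RPE-1, HepG2 and BJ (BJ plus 10 ng/ml bFGF), F-12K for PC3, and IMDM for K562/HL-60. Cells were seeded at 500 per well and dosed from DMSO at 12 concentrations, 40 µM to 1 nM, in triplicate. After 48 h, intracellular ATP was read by luminescence. ED50 was obtained by variable-slope nonlinear regression.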

Escherichia coli [14] = test: Antibacterial activity against Escherichia coli ATCC 8739 after 24 hrs by microdilution assay; type: functional; conditions: ATCC 8739, 24 h; in short: as §1
Candida albicans [15] = test: Antifungal activity against Candida albicans ATCC 90028 up to 1 mM after 24 to 48 hrs by microdilution assay; type: functional, organism-based; in short: as §2
Pichia kudriavzevii [16] = test: Antifungal activity against Candida krusei E28 clinical isolate up to 1 mM after 24 to 48 hrs by microdilution assay; type: functional, organism-based; in short: as §2
TERT-RPE1 [17] = test: Cytotoxicity against human RPE1 cells assessed as reduction in cell viability after 48 hrs by ATPlite-based luminescent assay; conditions: RPE-1, 48 h; in short: as §4
MCF7 = test: Cytotoxicity against human MCF7 cells assessed as reduction in cell viability after 48 hrs by ATPlite-based luminescent assay; conditions: MCF7, 48 h
Enterococcus sp. [18] = test: Antibacterial activity against Enterococcus sp. HK14365/08 clinical isolate after 48 hrs by microdilution assay; type: functional; conditions: HK14365/08, 48 h
HepG2 [19] = test: Induction of apoptosis in human HepG2 cells assessed as caspase 3/7 activity after 24 hrs by caspase-glo luminescent assay; type: cell-based; conditions: HepG2, 24 h; in short: as §3
Candida albicans [20] = test: Antifungal activity against Candida albicans ATCC 44859 up to 1 mM after 24 to 48 hrs by microdilution assay; type: functional, organism-based; in short: as §2
PC-3 [21] = test: Induction of apoptosis in human PC3 cells assessed as caspase 3/7 activity after 24 hrs by caspase-glo luminescent assay; type: cell-based; conditions: PC-3, 24 h; in short: as §3
Pseudomonas aeruginosa [22] = test: Antibacterial activity against Pseudomonas aeruginosa ATCC 9027 after 24 hrs by microdilution assay; type: functional; conditions: ATCC 9027, 24 h; in short: as §1
HepG2 [23] = test: Cytotoxicity against human HepG2 cells assessed as reduction in cell viability after 48 hrs by ATPlite-based luminescent assay; conditions: HepG2, 48 h; in short: as §4
BJ = test: Cytotoxicity against human BJ cells assessed as reduction in cell viability after 48 hrs by ATPlite-based luminescent assay; in short: as §4
[24] = test system: Staphylococcus epidermidis; test: Antibacterial activity against Staphylococcus epidermidis HK6966/08 clinical isolate after 48 hrs by microdilution assay; type: functional; conditions: HK6966/08, 48 h
K562 [25] = test: Induction of apoptosis in human K562 cells assessed as caspase 3/7 activity after 24 hrs by caspase-glo luminescent assay; type: cell-based; conditions: K562, 24 h; in short: as §3
[26] = test system: Trichophyton mentagrophytes; test: Antifungal activity against Trichophyton mentagrophytes 445 up to 1 mM after 72 to 120 hrs by microdilution assay; type: functional, organism-based; in short: as §2
Pseudomonas aeruginosa [27] = test: Antibacterial activity against Pseudomonas aeruginosa ATCC 9027 after 48 hrs by microdilution assay; type: functional; conditions: ATCC 9027, 48 h; in short: as §1
Aspergillus fumigatus = test: Antifungal activity against Aspergillus fumigatus 231 up to 1 mM after 24 to 48 hrs by microdilution assay; type: functional, organism-based; in short: as §2
TERT-RPE1 [28] = test: Induction of apoptosis in human RPE1 cells assessed as caspase 3/7 activity after 24 hrs by caspase-glo luminescent assay; type: cell-based; conditions: RPE-1, 24 h; in short: as §3
Nakaseomyces glabratus = test: Antifungal activity against Candida glabrata 20/I clinical isolate up to 1 mM after 24 to 48 hrs by microdilution assay; type: functional, organism-based; in short: as §2
Trichosporon asahii = test: Antifungal activity against Trichosporon asahii 1188 clinical isolate up to 1 mM after 24 to 48 hrs by microdilution assay; type: functional, organism-based; in short: as §2
Candida parapsilosis = test: Antifungal activity against Candida parapsilosis ATCC 22019 up to 1 mM after 24 to 48 hrs by microdilution assay; type: functional, organism-based; in short: as §2
HL-60 [29] = test: Cytotoxicity against human HL60 cells assessed as reduction in cell viability after 48 hrs by ATPlite-based luminescent assay; conditions: HL-60, 48 h; in short: as §4
Pichia kudriavzevii [30] = test: Antifungal activity against Candida krusei ATCC 6258 up to 1 mM after 24 to 48 hrs by microdilution assay; type: functional, organism-based; in short: as §2
K562 [31] = test: Cytotoxicity against human K562 cells assessed as reduction in cell viability after 48 hrs by ATPlite-based luminescent assay; conditions: K562, 48 h; in short: as §4

Structure (SMILES)	MIC95 (Klebsiella pneumoniae [1]) [µM]	MIC95 (Staphylococcus aureus [2]) [µM]	MIC95 (Escherichia coli [3]) [µM]	MIC95 (Klebsiella pneumoniae [4]) [µM]	MIC95 [5] [µM]	MIC95 (Klebsiella pneumoniae [6]) [µM]	MIC95 (Klebsiella pneumoniae [7]) [µM]	MIC95 (Staphylococcus aureus [8]) [µM]	MIC95 (Staphylococcus aureus [9]) [µM]	MIC95 (Staphylococcus aureus [10]) [µM]	IC50 (HL-60 [11]) [µM]	MIC95 (Enterococcus sp. [12]) [µM]	IC50 (PC-3 [13]) [µM]	MIC95 (Escherichia coli [14]) [µM]	IC50 (TERT-RPE1 [17]) [µM]	IC50 (MCF7) [µM]	MIC95 (Enterococcus sp. [18]) [µM]	IC50 (HepG2 [19]) [µM]	IC50 (PC-3 [21]) [µM]	MIC95 (Pseudomonas aeruginosa [22]) [µM]	also measured
O=C1OCC(c2ccccc2)=C1c1ccc(Br)cc1	> 1000	62.5 (≈ 19.7 µg/mL)	> 1000	> 1000	31.2 (≈ 9.85 µg/mL)	> 1000	> 1000	3.9 (≈ 1.23 µg/mL)	15.6 (≈ 4.92 µg/mL)	31.2 (≈ 9.85 µg/mL)	> 40	> 1000	> 40	> 1000	> 40	> 40	> 1000	> 40	> 40	> 1000	Activity (Candida tropicalis): inactive; Activity (Lichtheimia corymbifera): inactive; Activity (Clavispora lusitaniae): inactive; Activity (Candida albicans [15]): inactive; Activity (Pichia kudriavzevii [16]): inactive; Activity (Candida albicans [20]): inactive; IC50 (HepG2 [23]): > 40 µM; IC50 (BJ): > 40 µM; MIC95 [24]: 62.5 µM (≈ 19.7 µg/mL); IC50 (K562 [25]): > 40 µM; Activity [26]: inactive; MIC95 (Pseudomonas aeruginosa [27]): > 1000 µM; Activity (Aspergillus fumigatus): inactive; IC50 (TERT-RPE1 [28]): > 40 µM; Activity (Nakaseomyces glabratus): inactive; Activity (Trichosporon asahii): inactive; Activity (Candida parapsilosis): inactive; IC50 (HL-60 [29]): > 40 µM; Activity (Pichia kudriavzevii [30]): inactive; IC50 (K562 [31]): > 40 µM
O=C1OCC(c2ccccc2)=C1c1ccc(F)cc1	> 500	125 (≈ 31.8 µg/mL)	> 500	> 500	125 (≈ 31.8 µg/mL)	> 500	> 500	15.6 (≈ 3.97 µg/mL)	15.6 (≈ 3.97 µg/mL)	125 (≈ 31.8 µg/mL)	> 40	> 500	> 40	> 500	> 40	> 40	> 500	> 40	> 40	> 500	IC50 (HepG2 [23]): > 40 µM; IC50 (BJ): > 40 µM; MIC95 [24]: 125 µM (≈ 31.8 µg/mL); IC50 (K562 [25]): > 40 µM; MIC95 (Pseudomonas aeruginosa [27]): > 500 µM; IC50 (TERT-RPE1 [28]): > 40 µM; IC50 (HL-60 [29]): > 40 µM; IC50 (K562 [31]): > 40 µM
O=C1OCC(c2ccc(C(F)(F)F)cc2)=C1c1c[nH]c2ccccc12	> 125	> 125	> 125	> 125	> 125	> 125	> 125	> 125	> 125	> 125	2.94	> 125	> 40	> 125	0.87	> 40	> 125	> 40	> 40	> 125	IC50 (HepG2 [23]): > 40 µM; IC50 (BJ): > 40 µM; MIC95 [24]: > 125 µM; IC50 (K562 [25]): > 40 µM; MIC95 (Pseudomonas aeruginosa [27]): > 125 µM; IC50 (TERT-RPE1 [28]): 1.54 µM; IC50 (HL-60 [29]): 0.67 µM; IC50 (K562 [31]): 0.26 µM
